Screens (PubChem)
MrgX1 antagonist: human MrgX1 receptor antagonism, primary screen; B-score at 10 µM; Q96LB2; MRGX1-HEK293 calcium flux, Fluo-4, BAM8-22 antagonism; active compounds read low; 310,000 compounds, 1.3% hits;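 active means calcium-response B-score plate-corrected more than 3 library SD below zero, starting fluorescence within 5 deviations, no agonist response on first addition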;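 further: peak minus trough fluorescence over baseline after final BAM8-22 challenge near maximal dose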
Target sequence (Q96LB2 whole entry, looked up): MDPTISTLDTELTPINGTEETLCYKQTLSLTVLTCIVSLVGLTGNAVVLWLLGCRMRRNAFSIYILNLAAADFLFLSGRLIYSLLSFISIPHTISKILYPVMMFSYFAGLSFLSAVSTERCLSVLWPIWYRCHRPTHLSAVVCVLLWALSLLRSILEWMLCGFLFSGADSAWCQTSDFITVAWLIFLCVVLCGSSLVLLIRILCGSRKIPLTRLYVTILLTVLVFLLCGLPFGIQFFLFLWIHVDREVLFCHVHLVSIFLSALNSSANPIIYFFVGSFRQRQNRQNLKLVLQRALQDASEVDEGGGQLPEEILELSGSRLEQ
MrgX1 PAM: allosterically activates human MrgX1 receptor signaling | 310,000 compounds, 0.63% hits | MrgX1-HEK293, Fluo-4 calcium flux, FDSS; active compounds read high | B-score at 10 µM | Q96LB2 | AID 588675;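 active means plate-corrected calcium response at least 3 library SD above typical, normal starting fluorescence, not activating the receptor alone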;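 further: compound read alongside a low EC10 to EC30 dose of BAM8-22 agonist; peak minus trough fluorescence over baseline measured at the second addition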
RGS4 pot: RGS4 potentiation or activation; 310,000 compounds, 0.92% hits; HEK293 M3R/inducible RGS4, carbachol calcium flux Fluo4; active compounds read low; AID 463111; B-score at 10 µM;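 active means B-score of the integrated calcium signal more than 4 SD below the library mean, with starting fluorescence not abnormally high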;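 further: negative B-score means reduced calcium response which marks RGS4 activation or potentiation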
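System: HEK293 FlpIn-TREx cells, stable M3R, doxycycline-inducible RGS4. Timing: overnight RGS4 induction, 30 min dye load 37 °C, 20 min compound RT. Also added: carbachol, ECmax concentration. Measured by: Fluo4 fluorescence kinetic imaging of calcium. Evaluation: integrated calcium ratio converted to B score.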
RGS4 inh: inhibitors of human RGS4; P49798; B-score at 10 µM; 310,000 compounds, 0.45% hits; AID 463165; HEK293 M3R/RGS4 inducible, Fluo-4 calcium flux; active compounds read high; triggered by carbachol at its EC20;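 active means B-score, a plate-corrected calcium signal, over three deviations above library mean, with baseline fluorescence within five deviations of library mean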;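 further: RGS4 expression induced by doxycycline in cells with stable M3 receptor; B-score is computed from the integrated fluorescence ratio over baseline after carbachol; higher B-score means a larger calcium signal and so more RGS4 inhibition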
Target sequence (P49798 whole entry, looked up): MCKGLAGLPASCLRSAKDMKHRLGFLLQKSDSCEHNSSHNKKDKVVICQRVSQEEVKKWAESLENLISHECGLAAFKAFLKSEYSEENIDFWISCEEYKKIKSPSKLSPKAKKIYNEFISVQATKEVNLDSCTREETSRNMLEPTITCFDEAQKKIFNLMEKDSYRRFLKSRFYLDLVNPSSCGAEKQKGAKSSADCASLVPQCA
MrgX1 ag: activates human MrgX1 receptor signaling | AID 588627 | MrgX1-HEK293 cells, Fluo-4 calcium fluorescence, agonist mode; active compounds read high | B-score at 10 µM | 310,000 compounds, 0.44% hits | Q96LB2;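 active means calcium response B-score plate-corrected fluorescence ratio at least 3 library SD, with starting fluorescence B-score inside 5 SD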
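Test system: HEK293 cells stably expressing human MrgX1 receptor; Input: fifteen thousand cells per well; Dosing: compound delivered in addition one of three; Schedule: overnight seeding, then 1 h dark dye loading; Technique: Fluo-4 NW calcium fluorescence; Measure: B-scored fluorescence response ratio; Controls: positive and negative controls per plate.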
MrgX1 ag reconf: confirmation of human MrgX1 receptor agonists; shares compounds with MrgX1 ag; MrgX1-HEK293, Fluo-4 calcium fluorescence, FDSS; activation, % at 10 µM; 600 compounds, 78% hits;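 active means calcium signal rise, corrected for plate position, at least 3 library SD high, with starting brightness within 5 such deviations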
MrgX1 allo conf: reconfirmed allosteric activator of human MrgX1 receptor. shares compounds with MrgX1 PAM. MrgX1-HEK293, Fluo-4 calcium fluorescence, FDSS. activation (ratio percentage), % at 10 µM. 1,200 compounds, 13% hits;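 active means ratio at least 3 SD above the weak peptide control, stable starting fluorescence, no direct agonism earlier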;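 further: compound followed by low BAM8-22 agonist challenge near EC20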
HEK293 Ca flux: activity in parental HEK293 cells lacking MrgX1; Fluo-4 calcium fluorescence, FDSS; fluorescence ratio F(max-min)/F0 at 10 µM; shares compounds with MrgX1 antagonist; 4,000 compounds, 2% hits; AID 624111;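 active means duplicate-averaged calcium fluorescence ratio at least three times the standard deviation of buffer wells, a nonspecific response in parental cells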
HEK293 Ca counter: activity in parental HEK293 cells without MrgX1; shares compounds with MrgX1 antagonist; parental HEK293 calcium flux, Fluo-4 fluorescence ratio; active compounds read high; fluorescence ratio F(max-min)/F0 at 10 µM; 4,000 compounds, 0.4% hits; AID 624114;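 active means calcium fluorescence ratio, averaged over duplicates, at least 3 SD of the buffer-well ratio, meaning a nonspecific response in receptor-free cells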;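 further: untransfected parental HEK293 lacking MrgX1 used as counterscreen for MrgX1 allosteric activators; fluorescence change taken during the second addition on a kinetic imager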
HEK293 Ca cntr2: counter-screen for MrgX1 activators: effect in parental HEK293 cells; Fluo-4 calcium fluorescence (FDSS); active compounds read high; 4,000 compounds, 8.7% hits; fluorescence ratio F(max-min)/F0 at 10 µM; shares compounds with MrgX1 antagonist;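 active means calcium fluorescence ratio at least three times the spread of buffer wells, meaning a non-specific response in parental cells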
An asterisk follows results filed as active; i = inactive; nt = no result shown. This is a sample that favours compounds with a hit; in the whole collection about 3.5% have one here.

SMILES | MrgX1 antagonist | MrgX1 PAM | RGS4 pot | RGS4 inh | MrgX1 ag | MrgX1 allo conf | HEK293 Ca flux | HEK293 Ca counter | HEK293 Ca cntr2 | others
Cc1ccc(CNC(=O)c2ccc(Cl)c(S(N)(=O)=O)c2)n1C | i | i | i | i | 71* | nt | i | i | i | MrgX1 ag reconf=283%*
CN(C)CCCNc1ccc(-c2cc(Nc3cccc(Cl)c3)ncn2)cn1 | i | 7.8* | i | i | i | i | i | i | i
CN1CCN(C2Cc3ccccc3Sc3ccc(Cl)cc32)CC1 (stereo not drawn) | i | i | nt | nt | i | nt | nt | nt | nt
CC(C)Cc1ccc(C(C)C(=O)Nc2ccccc2O)cc1 (stereo not drawn) | i | 7* | i | i | i | i | i | i | i
OCC1(CCOc2ccccc2)CCN(Cc2cn[nH]c2-c2ccc(F)cc2)CC1 | i | 11* | i | i | i | i | i | i | i
CN(C(=O)CN(C)S(=O)(=O)c1ccc(F)cc1)c1c(N)n(Cc2ccccc2)c(=O)[nH]c1=O | i | i | i | i | i | nt | nt | nt | nt
CCOCC(=O)Nc1ccc(S(=O)(=O)NCC2CCCO2)cc1 (stereo not drawn) | i | 11* | i | i | i | i | i | i | i
CCOc1ccccc1Nc1ccnc2cc(Cl)ccc12 | i | 11* | i | i | i | i | i | i | i
Cc1cc(C)cc(N(CC(=O)N2CCCCCC2)S(C)(=O)=O)c1 | i | i | i | i | i | nt | nt | nt | nt
CC(C)Cc1csc(NC(=O)c2ccc(Cl)cc2)c1C(=O)O | i | i | i | i | 37* | nt | i | i | 52* | MrgX1 ag reconf=224%*
NC(=NCCc1ccccc1)c1cccc([N+](=O)[O-])c1 | i | i | i | i | i | nt | nt | nt | nt
CCOc1ccc2nc(N3CCCC(C(=O)NCC4CCCO4)C3)sc2c1 (stereo not drawn) | i | 6.6* | i | i | i | i | i | i | i
CCOCCCN(C)C1CCN(C(=O)c2oc3ccccc3c2NC(=O)c2cccc([N+](=O)[O-])c2)CC1 | i | i | i | i | i | nt | nt | nt | nt
O=C(/C=C\c1ccccc1)Nc1nccs1 | i | i | i | i | i | nt | nt | nt | nt
CC1CCCN(C(=O)Nc2ccc(Br)cc2Cl)C1 (stereo not drawn) | i | i | i | i | i | nt | nt | nt | nt
Cc1cccc(S(=O)(=O)Nc2cccc3c2C(=O)c2ccccc2-3)c1 | i | 15* | i | i | i | i | i | i | 47*
COc1cc(OC)c(C(=O)Nc2ccncc2)cc1OC | i | i | i | i | i | nt | nt | nt | nt
O=C(NCCCN1CCCC1)c1ccc2c(c1)N(Cc1cccc(Cl)c1)C(=O)c1ccccc1S2=O (stereo not drawn) | i | i | i | i | i | nt | nt | nt | nt
CCOC(=O)c1cnc(-c2ccccc2)nc1N | i | 10* | i | i | i | i | i | i | i
Cc1cccc(-c2nnc(SCC(=O)N3CCOCC3)o2)c1 | i | i | i | i | i | nt | nt | nt | nt
Clc1ccc2[nH]c3c(N4CCC5(CC4)OCCO5)ncnc3c2c1 | i | i | i | i | 42* | nt | i | i | 50* | MrgX1 ag reconf=238%*
CSCC[C@H](NC(=O)[C@@H]1CSC2c3ccccc3C(=O)N21)C(=O)NCc1ccco1 (stereo partly drawn) | i | i | i | i | i | nt | nt | nt | nt
CC1CCCC(C)N1C(=O)CSc1nnc(NC(=O)c2cccs2)s1 (stereo not drawn) | i | 14* | i | i | i | i | i | i | i
CC(C)N(C(=O)COc1ccc(Br)cc1Cl)C(C)C | i | 21* | i | i | i | 6.4%* | i | i | i
CC(C)CNC(=O)CN1c2cccc3cccc(c23)S1(=O)=O | i | i | i | i | i | nt | nt | nt | nt
SMILES | MrgX1 antagonist | MrgX1 PAM | RGS4 pot | RGS4 inh | MrgX1 ag | MrgX1 allo conf | HEK293 Ca flux | HEK293 Ca counter | HEK293 Ca cntr2 | others
Cc1cc(N2CCOCC2)nc(N)n1 | i | i | i | i | 73* | nt | i | i | 78* | MrgX1 ag reconf=275%*
O=C(Nc1ccnc(-c2cccnc2)n1)c1cccs1 | i | i | i | i | i | nt | nt | nt | nt
N=c1n(Cc2ccc(Cl)cc2)c2ccccc2n1CC(O)COc1ccccc1 (stereo not drawn) | i | i | i | i | i | nt | nt | nt | nt
Cc1ccc(N(CC(=O)Nc2ccc(Br)c(C)c2)S(=O)(=O)c2c(C)[nH]c(=O)[nH]c2=O)cc1 | i | 8.3* | i | i | i | i | i | i | i
Cc1nc2c3cc(F)ccc3n(Cc3ccccc3F)c2s1 | i | 9* | i | i | i | i | i | i | i
CCCc1cc(-c2n[nH]c(=S)n2-c2cccc(C)c2)cs1 | i | 8* | i | i | i | i | i | i | i
COc1ccc(S(=O)(=O)N2CCCCCC2)cc1C(=O)Nc1ccccn1 | i | i | i | i | i | nt | nt | nt | nt
Cn1ccnc1-c1ccc(-c2nccn2C)cc1 | i | i | i | i | i | nt | nt | nt | nt
CC(=O)c1cccc(NC(=O)CCc2nnc3ccc(N4CCOCC4)nn23)c1 | i | i | i | i | i | nt | nt | nt | nt
COc1ccc(S(=O)(=O)N2CCC(C(=O)NCC3CC3)CC2)cc1 | i | 13* | i | i | i | i | i | i | i
COc1ccccc1NC(=O)CSc1nc(N)c(C#N)cc1C#N | i | i | i | i | i | nt | nt | nt | nt
O=C(N/N=C/c1cccc([N+](=O)[O-])c1O)C(O)(c1ccccc1)c1ccccc1 | i | i | i | i | 66* | nt | i | i | i | MrgX1 ag reconf=116%*
CC(C)CN(C(=O)c1ccco1)c1nc2ccccc2s1 | i | i | i | i | i | nt | nt | nt | nt
O=C(Nc1c(F)cccc1F)c1cnc(N2CCN(c3ccccn3)CC2)c2ccccc12 | i | i | i | i | i | nt | nt | nt | nt
CNS(=O)(=O)c1cc(S(=O)(=O)NC)c2cccc3c2c1NC3=O | i | i | i | i | i | nt | nt | nt | nt
CCOC(=O)c1c(CSC(=N)N)n(-c2ccccc2)c2cc(Br)c(OC(C)=O)cc12 | i | i | i | i | i | nt | nt | nt | nt
COC(=O)C1CCN(C(=O)[C@H](C)NC(=O)C2CC(=O)N(c3ccc(F)cc3)C2)CC1 (stereo partly drawn) | i | i | i | i | i | nt | nt | nt | nt
